These results are taken from ChEMBL document CHEMBL3526151, “Reversible disulfide formation of the glutamate carboxypeptidase II inhibitor E2072 results in prolonged systemic exposures in vivo” (Drug Metab Dispos, 2012).

Structures are written as SMILES.

Series [1] is described as follows: Apparent volume of distribution in Sprague-Dawley rat at 10 mg/kg, po administered via gavage measured under fasted conditions by LC-MS/MS analysis. It counts as ADME, organism-based. Details: dose 10 mg/kg, route oral. As to conditions: in vivo. The gist of the method:
(§1)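 Fasted male Sprague-Dawley rats (280–330 g) received 0.1, 1, 10 or 30 mg/kg by oral gavage in 50 mM HEPES buffered saline, pH 7.4. Blood drawn at 0.25–24 h into heparin/NEM tubes; plasma analyzed by LC-MS/MS. Cmax taken as observed. AUC by linear trapezoidal rule with extrapolation by λz. Cl/F and Vd/F reported. Mean ± S.D., n = 4–9.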

A short description of series [2]: Apparent volume of distribution in Sprague-Dawley rat at 10 mg/kg, po administered via gavage measured under fed conditions by LC-MS/MS analysis. As to conditions: in vivo. The series is classed as ADME, organism-based. Details: dose 10 mg/kg, route oral. Put shortly:
(§2)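 Nonfasted male Sprague-Dawley rats given a single 10 mg/kg oral dose in 50 mM HEPES buffered saline, pH 7.4. Plasma collected 0.25–24 h into heparin/NEM tubes and assayed by LC-MS/MS. Noncompartmental parameters derived, including Cl/F and Vd/F. Mean ± S.D., n = 6–9.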

For series [3], the species on record is Rattus norvegicus. Put plainly: Drug recovery in Sprague-Dawley rat plasma stability experiment. The note with it: in vitro.
Series [4] concerns Rattus norvegicus. In words: Toxicity in Sprague-Dawley rat chronic constriction injury model assessed as paw withdrawal latencies on non-ligated side at 10 mg/kg/day, po. The series is classed as organism-based. As to conditions: in vivo. Details: route oral.
Series [5] has as its system Cynomolgus monkey. In words: AUC(0 to infinity) in cynomolgus monkey at 5 mg/kg, po by LC-MS/MS analysis. The series is classed as ADME, organism-based, Macaca fascicularis, Plasma. Details: dose 5 mg/kg, route oral, time infinity. The note with it: in vivo. Put shortly: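 Cynomolgus monkeys (n = 3) dosed orally at a nominal 5 mg/kg in TCEP-treated 50 mM HEPES solution. Blood taken via iliac or femoral arterial cannula up to 9 days into heparin/NEM tubes. Plasma analyzed by LC-MS/MS. Cl/F and Vd/F derived noncompartmentally.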

The nature of series [6]: Cmax in Sprague-Dawley rat at 10 mg/kg, iv by LC-MS/MS analysis. The series is classed as ADME, organism-based. Details: dose 10 mg/kg, route intravenous. The note with it: in vivo. The gist of the method: (§3)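 Male Sprague-Dawley rats dosed intravenously at 10 mg/kg (n = 6). Blood sampling extended to 7 days into heparin tubes containing NEM. Plasma assayed for parent and homodisulfide by LC-MS/MS, calibration range 1–5000 ng/ml. Noncompartmental analysis, t1/2 = 0.693/λz. Mean ± S.D.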

Series [7] is described as follows: Half life in Sprague-Dawley rat at 30 mg/kg, po administered via gavage measured under fasted conditions by LC-MS/MS analysis. The series is classed as ADME, organism-based. Details: dose 30 mg/kg, route oral. As to conditions: in vivo.
The nature of series [8]: Clearance in Sprague-Dawley rat at 0.1 mg/kg, iv administered as bolus injection measured under fasted conditions by LC-MS/MS analysis. It counts as ADME, organism-based. Details: dose 0.1 mg/kg, route intravenous. As to conditions: in vivo. Put shortly: (§4)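 Male Sprague-Dawley rats (280–330 g), jugular vein cannulated, fasted overnight until 4 h post-dose. Single tail-vein bolus of 0.1, 1, 10 or 30 mg/kg in 50 mM HEPES buffered saline, pH 7.4. Blood drawn 0–24 h into heparin tubes containing NEM. Plasma quantified by LC-MS/MS after NEM derivatization. Noncompartmental analysis: AUClast by linear trapezoidal rule, Cl = dose/AUC0-∞. Mean ± S.D., n = 4–9.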

Series [9] is described as follows: AUC(0 to last) in Sprague-Dawley rat at 1 mg/kg, iv administered as bolus injection measured under fasted conditions by LC-MS/MS analysis. Details: time 0 - last, dose 1 mg/kg, route intravenous. As to conditions: plasma. It counts as ADME, organism-based. The gist of the method:
as §4

For series [10], the system named is Cynomolgus monkey. Put plainly: Clearance in cynomolgus monkey at 5 mg/kg, iv administered as bolus injection by LC-MS/MS analysis. The note with it: in vivo. Details: dose 5 mg/kg, route intravenous. The series is classed as ADME, organism-based, Macaca fascicularis. Put shortly: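 Cynomolgus monkeys (n = 3) given a 5 mg/kg intravenous bolus via cephalic or saphenous vein. Dosing solution in 50 mM HEPES, TCEP-treated. Arterial cannula blood collected up to 9 days into heparin/NEM tubes. Plasma assayed by LC-MS/MS. Noncompartmental analysis.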

The nature of series [11]: Cmax in Sprague-Dawley rat kidney at 10 mg/kg, po administered as single dose measured per gm of tissue by LC-MS/MS analysis. It counts as ADME, organism-based. Details: dose 10 mg/kg, route oral. Put shortly: (§5)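 Male Sprague-Dawley rats were dosed orally with 10 mg/kg/day, either once or daily for 5 days; n = 4 per group. Blood was taken by cardiac puncture and liver, kidney, brain and sciatic nerve were collected at 0–8 h post-dose. Tissues were homogenized in PBS containing NEM at equal volume per gram. NEM-derivatized analyte was extracted with methanol and quantified by LC-MS/MS (1–5000 ng/ml). Cmax is the observed value.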

Series [12] concerns Rattus norvegicus. In words: AUC(0 to infinity) in Sprague-Dawley rat at 0.1 mg/kg, po administered via gavage measured under fasted conditions by LC-MS/MS analysis. The note with it: in vivo. Details: time infinity, dose 0.1 mg/kg, route oral. It counts as ADME, organism-based, Plasma. The gist of the method:
as §1

Series [13] can be described thus: AUC(0 to last) in Sprague-Dawley rat at 10 mg/kg, iv by LC-MS/MS analysis. The series is classed as ADME, organism-based. Details: time 0 - last, dose 10 mg/kg, route intravenous. The note with it: plasma. The gist of the method: as §3
Series [14] in a line: Phase 2 metabolic stability in monkey liver microsomes assessed as compound remaining at 10 uM measured for 1 hr by LC-MS/MS analysis. As to conditions: rhesus monkey, read-out: Stability. The series is classed as ADME, Macaca mulatta. Put shortly: (§6)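 For glucuronidation, compound was preincubated at 37°C in 50 mM Tris-HCl, pH 7.5, with 0.5 mg/ml liver microsomes, 8 mM MgCl2 and 25 µg/ml alamethicin. Reactions were started in duplicate with 2 mM UDPGA (final). Samples were taken up to 1 h, quenched with acetonitrile containing internal standard, and compound disappearance was measured by LC-MS/MS.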
(In general: Liver microsomes are a subcellular fraction often used to study metabolism.)

The nature of series [15]: Cmax in Sprague-Dawley rat at 0.1 mg/kg, po administered via gavage measured under fasted conditions by LC-MS/MS analysis. It counts as ADME, organism-based. Details: dose 0.1 mg/kg, route oral. As to conditions: in vivo. The gist of the method:
as §1

The nature of series [16]: Cmax in Sprague-Dawley rat liver at 10 mg/kg, po administered as single dose measured per gm of tissue by LC-MS/MS analysis. Details: dose 10 mg/kg, route oral. The series is classed as ADME, organism-based. The gist of the method:
as §5

Series [17] in a line: Phase 2 metabolic stability in dog liver microsomes assessed as compound remaining at 10 uM measured for 1 hr by LC-MS/MS analysis. As to conditions: read-out: Stability. The series is classed as ADME, Canis lupus familiaris. The gist of the method: as §6
Series [18] in a line: Tmax in Sprague-Dawley rat at 1 mg/kg, po administered via gavage measured under fasted conditions by LC-MS/MS analysis. It counts as ADME, organism-based. Details: dose 1 mg/kg, route oral. The note with it: in vivo. The gist of the method: (§7)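 Jugular-cannulated male Sprague-Dawley rats, 280–330 g, fasted overnight to 4 h post-dose. Single dose in 50 mM HEPES-buffered saline pH 7.4, by oral gavage or as tail-vein i.v. bolus. Blood into heparin/NEM tubes at 0–24 h. Plasma measured by LC-MS/MS; noncompartmental analysis; Tmax observed; Vd = dose/(AUCinf·λz).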

The nature of series [19]: Apparent oral clearance in Sprague-Dawley rat at 10 mg/kg, po administered via gavage measured under fed conditions by LC-MS/MS analysis. The series is classed as ADME, organism-based. Details: dose 10 mg/kg, route oral. As to conditions: in vivo. Put shortly: as §2
The nature of series [20]: Phase 2 metabolic stability in monkey liver microsomes assessed as compound remaining at 10 uM measured for 1 hr by LC-MS/MS analysis in absence of cofactors. The note with it: rhesus monkey, read-out: Stability. It counts as ADME, Macaca mulatta. Put shortly: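 Cofactor-free controls were run for each microsomal incubation: 0.5 mg/ml liver microsomes with 10 µM compound, omitting cofactors, so that cofactor-independent degradation could be measured. Samples were taken up to 1 h, quenched with acetonitrile containing internal standard, and the percent remaining was determined by LC-MS/MS.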

A short description of series [21]: Half life in Sprague-Dawley rat at 0.1 mg/kg, iv administered as bolus injection measured under fasted conditions by LC-MS/MS analysis. Details: dose 0.1 mg/kg, route intravenous. The series is classed as ADME, organism-based. As to conditions: in vivo.
Series [22] in a line: AUC(0 to last) in Sprague-Dawley rat at 10 mg/kg, po administered via gavage measured under fasted conditions by LC-MS/MS analysis. The series is classed as ADME, organism-based. As to conditions: plasma. Details: time 0 - last, dose 10 mg/kg, route oral. The gist of the method: as §1
A short description of series [23]: Tmax in Sprague-Dawley rat at 30 mg/kg, po administered via gavage measured under fasted conditions by LC-MS/MS analysis. The series is classed as ADME, organism-based. Details: dose 30 mg/kg, route oral. As to conditions: in vivo. The gist of the method:
as §7

Regarding `O=C(O)c1cccc(-c2cccc(CCS)c2C(=O)O)c1`, the Vd/F – broadly, the volume of distribution divided by bioavailability – in series [1] came out at 1.44 L/kg; in series [2], 1.09 L/kg. The compound further registered a Drug recovery in the series listed under Rattus norvegicus [3] of 60%. The Activity result with Rattus norvegicus [4] is on record as “Non-toxic”. The exposure (AUC) (as a rule, the area under the concentration-time curve, a measure of exposure) with Cynomolgus monkey [5] stood at 24935.6 ng·h/mL; in the series with Rattus norvegicus [12] it was 605 ng·h/mL. Further, the Cmax (usually the maximum level reached in the sampled fluid or tissue) in series [6] is 57200 ng/mL; in series [11], 405 ng/g; in series [15] it was 62.6 ng/mL; in [16] it was 453 ng/g. Further, the half-life (commonly the time needed for the level to fall by half in the phase considered) in series [7] is 3.15 h; in series [21] it was 2.3 h. Moreover, in series [8], the clearance – broadly, the volume of plasma or blood freed of the substance per unit of time – was 1 mL/min/kg. Besides, the values for the AUC(0-t) in series [9], in [13] and in series [22] were 12700 ng·h/mL, 86700 ng·h/mL and 33400 ng·h/mL, respectively. Moreover, the CL in the series with Cynomolgus monkey [10] was 0.367 mL/min/kg. Also, the remaining at 1 h, 10 µM in series [14], in [17] and in series [20] was over 90% in each case. Also, the values for the Tmax in series [18] and in series [23] were 0.58 h and 1.43 h, respectively. In addition, in series [19], the CL/F – broadly, the apparent clearance, not corrected for the fraction that reaches the circulation – is 5 mL/min/kg.
